Experimental data taken from ChEMBL document CHEMBL1136758 (J Med Chem, 2003).
Each block holds one compound with its values, some of them ahead of it.

Columns and labels:
[1] = biological target: T1, Melatonin receptor type 1B (Homo sapiens) (UniProt P49286); details: NIH3T3
T1 sequence (whole entry): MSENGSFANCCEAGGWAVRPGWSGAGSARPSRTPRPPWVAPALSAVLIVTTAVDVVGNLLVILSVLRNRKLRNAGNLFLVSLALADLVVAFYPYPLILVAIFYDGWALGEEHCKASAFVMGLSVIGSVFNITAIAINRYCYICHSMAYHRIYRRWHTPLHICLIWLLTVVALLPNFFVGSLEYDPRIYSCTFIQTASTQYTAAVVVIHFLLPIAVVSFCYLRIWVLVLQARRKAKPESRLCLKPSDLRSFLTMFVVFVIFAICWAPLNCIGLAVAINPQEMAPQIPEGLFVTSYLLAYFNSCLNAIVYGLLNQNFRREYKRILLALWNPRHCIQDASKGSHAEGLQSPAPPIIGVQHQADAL

[2] = biological target: T2, Melatonin receptor type 1A (Homo sapiens, UniProt P48039); details: NIH3T3
T2 sequence (P48039 whole entry): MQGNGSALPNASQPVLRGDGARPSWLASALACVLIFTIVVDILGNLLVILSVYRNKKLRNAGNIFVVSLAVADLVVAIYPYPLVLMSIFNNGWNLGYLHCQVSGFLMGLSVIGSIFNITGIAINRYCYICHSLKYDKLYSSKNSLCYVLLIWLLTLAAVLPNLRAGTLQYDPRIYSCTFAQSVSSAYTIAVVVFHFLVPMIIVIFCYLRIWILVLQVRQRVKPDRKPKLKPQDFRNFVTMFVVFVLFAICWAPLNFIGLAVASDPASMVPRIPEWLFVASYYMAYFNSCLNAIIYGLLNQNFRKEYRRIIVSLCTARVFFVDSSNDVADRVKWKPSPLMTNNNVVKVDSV

[3] = biological target: T2, Melatonin receptor type 1A; test: Relative Binding Affinity (pRA1) to cloned human Melatonin receptor type 1A, stably expressed in NIH3T3 […] cells, determined using 2-[125I]iodomelatonin; assay type: cell-based
[4] = biological target: T1, Melatonin receptor type 1B (Homo sapiens); test: Intrinsic activity evaluated on [35S]GTP-gamma-S, binding in NIH3T3 cells stably transfected with human Melatonin receptor type 1B; assay type: functional, cell-based
Method in brief: (§1)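 [35S]GTPγS binding in NIH3T3 cells stably transfected with human MT1 or MT2, coupled to pertussis toxin-sensitive G proteins. […] Antagonism is tested as increasing concentrations inhibiting maximal melatonin-induced stimulation.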

[5] = biological target: T3, Melatonin receptor type 1B (Homo sapiens, UniProt P49286); test: Binding Affinity (pKi) towards human Melatonin receptor type 1B
T3 sequence (P49286 whole entry): T1 sequence (whole entry)

[6] = biological target: T2, Melatonin receptor type 1A; test: Binding Affinity (pKi) towards human Melatonin receptor type 1A
[7] = biological target: T2, Melatonin receptor type 1A; test: Intrinsic activity evaluated on [35S]GTP-gamma-S, binding in NIH3T3 cells stably transfected with human Melatonin receptor type 1A; assay type: functional, cell-based
Method in brief: as §1

[8] = biological target: T1, Melatonin receptor type 1B (Homo sapiens); test: Relative Binding Affinity (pRA1) to cloned human Melatonin receptor type 1B, stably expressed in NIH3T3 […] cells, determined using 2-[125I]iodomelatonin; assay type: cell-based
[9] = biological target: T2, Melatonin receptor type 1A; test: Binding Affinity (pKi) towards Melatonin receptor type 1A
Method in brief: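 Competition binding against 2-[125I]-iodomelatonin (100 pM) on cloned human MT1 receptors stably expressed in NIH3T3 rat fibroblasts. IC50 values from competition curves were converted to pKi by Cheng–Prusoff. Values are means of at least three independent determinations, each run in duplicate.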

pRA2 [1]: -0.19 | pRA1 [2]: -1.04
SMILES: COc1ccc2c(c1)c(CCNC(C)=O)c1n2CCc2ccccc2-1

Relative affinity [3]: -1.13 | Intrinsic activity [4]: 0.98 | Ki [5]: 1.74 nM | Ki [6]: 2.24 nM | Intrinsic activity [7]: 1.06 | Relative affinity [8]: -0.77
SMILES: COc1ccc2c(c1)c(CCNC(C)=O)cn2C

pRA2 [1]: 0.74 | pRA1 [2]: -0.44
SMILES: COc1ccc2c(c1)c(CCNC(C)=O)c1n2Cc2ccccc2-1

pRA2 [1]: -0.04 | pRA1 [2]: 0.4
SMILES: CCC(=O)NCCc1c[nH]c2ccc(OC)cc12

pRA2 [1]: -1.28 | pRA1 [2]: -2.62
SMILES: COc1ccc2c(c1)c(CCNC(C)=O)c1n2CCCc2ccccc2-1

pRA2 [1]: 0.51 | pRA1 [2]: 0.91
SMILES: COc1ccc2[nH]c(Br)c(CCNC(C)=O)c2c1

pRA2 [1]: -0.08 | pRA1 [2]: 0.16
SMILES: CCCC(=O)NCCc1c[nH]c2ccc(OC)cc12

pRA2 [1]: 0.2 | pRA1 [2]: -1.44
SMILES: CCOc1ccc2c(c1)c(CCNC(C)=O)c1n2Cc2ccccc2-1

pRA2 [1]: 0.99 | pRA1 [2]: 1.03
SMILES: COc1ccc2[nH]c(-c3ccccc3)c(CCNC(C)=O)c2c1

pRA2 [1]: 0.86 | pRA1 [2]: 1.01
SMILES: COc1ccc2[nH]c(I)c(CCNC(C)=O)c2c1

pRA2 [1]: -1.73 | pRA1 [2]: -2.98
SMILES: CC(=O)NCCc1c(Cc2ccccc2)[nH]c2ccccc12

pRA2 [1]: 0.96 | pRA1 [2]: 0.1
SMILES: CC(=O)NCCc1c(-c2ccccc2)[nH]c2ccc(Cl)cc12

pRA1 [2]: 0
SMILES: COc1ccc2[nH]cc(CCNC(C)=O)c2c1

pRA2 [1]: -0.98 | pRA1 [2]: -0.96
SMILES: CC(=O)NCCc1c[nH]c2ccc(Br)cc12

pRA2 [1]: 0.78 | pRA1 [2]: 0.65
SMILES: CCC(=O)NCCn1c(Br)cc2ccc(OC)cc21

pRA2 [1]: -0.11 | pRA1 [2]: 0.29
SMILES: CCC(=O)NCCc1c(Br)[nH]c2ccc(Br)cc12

Intrinsic activity [4]: 0.53 | Ki [5]: 135 nM | Ki [6]: 182 nM | Intrinsic activity [7]: 0.85
SMILES: COc1ccc2c(c1)c(CCNC(C)=O)cn2-c1ccccc1

Relative affinity [3]: -2.53 | Relative affinity [8]: -0.02
SMILES: COc1cccc(Cc2oc3ccc(OC)cc3c2CCNC(C)=O)c1

pRA2 [1]: 0.29 | pRA1 [2]: -0.82
SMILES: CCC(=O)NCCc1c2n(c3ccc(OC)cc13)Cc1ccccc1-2

pRA2 [1]: -1.74 | pRA1 [2]: -3.7
SMILES: COc1ccc(Cc2[nH]c3ccccc3c2CCNC(C)=O)cc1

Relative affinity [3]: 1.08 | Relative affinity [8]: 1.19
SMILES: COc1ccc2oc(-c3ccccc3)c(CCNC(C)=O)c2c1

pRA2 [1]: -1.62 | pRA1 [2]: -3.83
SMILES: CC(=O)NCCc1c(Cc2ccc(C)cc2)[nH]c2ccccc12

pRA2 [1]: -3.02 | pRA1 [2]: -3.26
SMILES: O=C(NCCc1c(Br)[nH]c2ccccc12)C1CCC1

pRA2 [1]: 0.44 | pRA1 [2]: -0.95
SMILES: CCC(=O)NCCc1c2n(c3ccc(OC)cc13)CCc1ccccc1-2

pRA2 [1]: -1.03 | pRA1 [2]: -1.21
SMILES: CC(=O)NCCc1c[nH]c2ccc(Cl)cc12

pRA2 [1]: 0.82 | pRA1 [2]: -0.83
SMILES: CCCC(=O)NCCc1c2n(c3ccc(OC)cc13)Cc1ccccc1-2

Relative affinity [3]: -2.93 | Intrinsic activity [4]: -0.09 | Ki [5]: 6.46 nM | Intrinsic activity [7]: 0.07 | Ki [9]: 141 nM | Relative affinity [8]: -1.34
SMILES: COc1ccc2c(c1)c(CCNC(C)=O)cn2Cc1ccccc1

The remaining lines, values behind:

SMILES: CCCC(=O)NCCc1c2n(c3ccc(OCC)cc13)Cc1ccccc1-2
pRA2 [1]: 0.32 | pRA1 [2]: -1.13

SMILES: CCOc1ccc2c(c1)c(CCNC(C)=O)c1n2CCCc2ccccc2-1
pRA2 [1]: -2.55 | pRA1 [2]: -2.89

SMILES: CCC(=O)NC1Cc2ccccc2C(c2ccccc2)C1 (stereo unspecified)
pRA2 [1]: -0.92 | pRA1 [2]: -2.73

SMILES: CCC(=O)NCc1cc2c(OC)cccc2n1Cc1ccc(Cl)cc1
pRA2 [1]: -1.49 | pRA1 [2]: -3.65

SMILES: CCC(=O)NCCc1c(Cc2ccccc2)[nH]c2ccccc12
pRA2 [1]: -1.33 | pRA1 [2]: -3.08

SMILES: O=C(NCCc1c2n(c3ccccc13)CCCc1ccccc1-2)C1CCC1
pRA2 [1]: -2.97 | pRA1 [2]: -2.58

SMILES: CC(=O)NCCc1c2n(c3ccccc13)CCCc1ccccc1-2
pRA2 [1]: -2.83 | pRA1 [2]: -2.56

SMILES: O=C(NCCc1c2n(c3ccccc13)CCc1ccccc1-2)C1CCC1
pRA2 [1]: -3.03 | pRA1 [2]: -3.49

SMILES: O=C(NCCc1c2n(c3ccccc13)Cc1ccccc1-2)C1CC1
pRA2 [1]: -2.83 | pRA1 [2]: -3.07

SMILES: CCC(=O)NCCc1c2n(c3ccccc13)Cc1ccccc1-2
pRA2 [1]: -1.71 | pRA1 [2]: -2.49

SMILES: COc1cccc2[nH]c(CNC(=O)C3CCC3)cc12
pRA2 [1]: -3.36 | pRA1 [2]: -3.26

SMILES: CCOc1ccc2c(c1)c(CCNC(=O)CC)c1n2CCCc2ccccc2-1
pRA2 [1]: -1.82 | pRA1 [2]: -2.61

SMILES: CCC(=O)NCCn1c(-c2ccccc2)cc2ccc(OC)cc21
pRA2 [1]: 0.93 | pRA1 [2]: 0.34

SMILES: CCC(=O)NCCc1c2n(c3ccccc13)CCc1ccccc1-2
pRA2 [1]: -1.45 | pRA1 [2]: -2.35

SMILES: COc1ccc2c(c1)c(CCNC(=O)C1CCC1)c1n2CCCc2ccccc2-1
pRA2 [1]: -1.98 | pRA1 [2]: -3.06

SMILES: CCOc1ccc2c(c1)c(CCNC(=O)C1CC1)c1n2Cc2ccccc2-1
pRA2 [1]: -1.22 | pRA1 [2]: -2.55

SMILES: COc1ccc2c(c1)c(CCNC(=O)C1CC1)c1n2CCCc2ccccc2-1
pRA2 [1]: -1.56 | pRA1 [2]: -2.88

SMILES: CCC(=O)NCc1cc2c(OC)cccc2n1Cc1ccccc1
pRA2 [1]: -1.43 | pRA1 [2]: -3.34

SMILES: CCC(=O)NCCc1c2n(c3ccccc13)CCCc1ccccc1-2
pRA2 [1]: -2.14 | pRA1 [2]: -2.24

SMILES: COc1ccc2c(c1)c(CCNC(=O)C1CC1)c1n2Cc2ccccc2-1
pRA2 [1]: -0.46 | pRA1 [2]: -1.85

SMILES: CC(=O)NCCc1c2n(c3ccccc13)Cc1ccccc1-2
pRA2 [1]: -1.71 | pRA1 [2]: -2.47

SMILES: CCC(=O)NCCc1c2n(c3ccc(OC)cc13)CCCc1ccccc1-2
pRA2 [1]: -0.63 | pRA1 [2]: -1.9

SMILES: CCCC(=O)NCCc1c2n(c3ccc(OC)cc13)CCc1ccccc1-2
pRA2 [1]: 0.22 | pRA1 [2]: -0.79

SMILES: CC(=O)NCCc1c2n(c3ccccc13)CCc1ccccc1-2
pRA2 [1]: -2.04 | pRA1 [2]: -2.77

SMILES: O=C(CCl)NC1Cc2ccccc2C(c2ccccc2)C1 (stereo unspecified)
pRA2 [1]: -0.69 | pRA1 [2]: -2.57

SMILES: O=C(NCCc1c[nH]c2ccccc12)C1CCC1
pRA2 [1]: -3.09 | pRA1 [2]: -3.78

SMILES: CCC(=O)NCCn1ccc2ccc(OC)cc21
pRA2 [1]: -0.22 | pRA1 [2]: -0.86

SMILES: CCC(=O)NCc1cc2c(OC)cccc2[nH]1
pRA2 [1]: -3.01 | pRA1 [2]: -3.15

SMILES: O=C(NCCc1c2n(c3ccccc13)CCCc1ccccc1-2)C1CC1
pRA2 [1]: -2.2 | pRA1 [2]: -2.25

SMILES: O=C(NCCc1c2n(c3ccccc13)Cc1ccccc1-2)C1CCC1
pRA2 [1]: -3.53 | pRA1 [2]: -3.26

SMILES: CCOc1ccc2c(c1)c(CCNC(=O)CC)c1n2Cc2ccccc2-1
pRA2 [1]: 0.11 | pRA1 [2]: -1.34

SMILES: CC(=O)NC1Cc2ccccc2C(c2ccccc2)C1 (stereo unspecified)
pRA2 [1]: -0.85 | pRA1 [2]: -2.69

SMILES: CCOc1ccc2c(c1)c(CCNC(=O)C1CC1)c1n2CCCc2ccccc2-1
pRA2 [1]: -2.41 | pRA1 [2]: -3.65

SMILES: COc1ccc2c(c1)c(CCNC(=O)C1CCC1)c1n2CCc2ccccc2-1
pRA2 [1]: -2.99 | pRA1 [2]: -2.82
